Legend:
Galanin receptor type 1 [1] = biological target: T1, Galanin receptor type 1 (Homo sapiens, UniProt P47211); assay: Displacement of [125I]galanin from GalR1 by gamma counting
T1 sequence (P47211 whole entry): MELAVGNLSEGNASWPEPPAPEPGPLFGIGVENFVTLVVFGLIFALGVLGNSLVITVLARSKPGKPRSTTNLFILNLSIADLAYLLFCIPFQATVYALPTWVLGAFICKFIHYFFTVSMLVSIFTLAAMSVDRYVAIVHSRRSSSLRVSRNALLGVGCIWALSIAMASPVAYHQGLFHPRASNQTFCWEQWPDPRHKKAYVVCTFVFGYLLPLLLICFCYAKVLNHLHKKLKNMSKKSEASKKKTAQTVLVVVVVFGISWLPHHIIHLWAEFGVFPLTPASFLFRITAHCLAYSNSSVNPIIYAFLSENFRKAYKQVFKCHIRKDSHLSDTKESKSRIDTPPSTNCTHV
How it was run: (§1)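 Full-curve competition over 10 nM–100 μM, with a rat galanin control on every plate. Compounds were diluted in 20% DMSO. Membranes were GalR1 2.5 μg or GalR2 5 μg, with 125I porcine galanin at 0.1 nM (GalR1) or 0.15 nM (GalR2), 1 h at room temperature. Filtration, washing and γ-counting followed. IC50 came from a nonlinear one-site competition fit, reported only when the curve bottom fell below 35% of total binding.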

[2] = biological target: T2, Galanin receptor type 2 (Homo sapiens) (UniProt O43603); assay: Displacement of [125I]galanin from GalR2 at 10 uM by gamma counting
T2 sequence (whole entry): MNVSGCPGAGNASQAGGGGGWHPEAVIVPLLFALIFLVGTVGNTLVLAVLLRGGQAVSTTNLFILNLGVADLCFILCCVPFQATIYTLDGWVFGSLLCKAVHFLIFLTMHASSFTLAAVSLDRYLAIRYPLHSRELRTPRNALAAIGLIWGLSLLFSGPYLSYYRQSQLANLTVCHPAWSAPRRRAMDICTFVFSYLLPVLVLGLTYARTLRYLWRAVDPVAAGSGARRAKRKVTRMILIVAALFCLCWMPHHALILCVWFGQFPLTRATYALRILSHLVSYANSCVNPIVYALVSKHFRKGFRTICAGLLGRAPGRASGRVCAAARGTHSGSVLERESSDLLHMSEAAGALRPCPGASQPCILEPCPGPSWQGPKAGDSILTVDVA
How it was run: (§2)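 Single-point screen at 1 and 10 μM, in duplicate, with two screens per receptor. Final 125I porcine galanin was 0.1 nM (GalR1) or 0.15 nM (GalR2). Incubation 1 h, room temperature. Filtration through PEI-treated glass fibre, cold PBS/Triton washes, γ-counting.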

[3] = biological target: T2, Galanin receptor type 2 (Homo sapiens); assay: Displacement of [125I]galanin from GalR2 at 1 uM by gamma counting; how it was run: as §2
Galanin receptor type 2 [4] = biological target: T3, Galanin receptor type 2 (Homo sapiens, UniProt O43603); assay: Displacement of [125I]galanin from GalR2 by gamma counting; how it was run: as §1
T3 sequence (O43603 whole entry): T2 sequence (whole entry)

Galanin receptor type 1 [5] = biological target: T1, Galanin receptor type 1; assay: Displacement of [125I]galanin from GalR1 at 100 uM by gamma counting
Galanin receptor type 2 [6] = biological target: T3, Galanin receptor type 2; assay: Displacement of [125I]galanin from GalR2 at 100 uM by gamma counting

IC50 (Galanin receptor type 1 [1]) [µM] | inhibition [2] [%] | inhibition [3] [%] | IC50 (Galanin receptor type 2 [4]) [µM] | IC50 (Galanin receptor type 1 [5]) | IC50 (Galanin receptor type 2 [6]) | SMILES
5.48 | > 50 | > 50 | 0.77 | – | – | COc1ccc(Nc2nc(Nc3ccc(OC)c(F)c3)cc(N3CCCCCC3)n2)cc1
– | > 50 | > 50 | 8.04 | Not Active | – | COc1ccc(Nc2cc(Nc3ccc(OC)cc3)nc(N3CCCC3)n2)cc1
3.84 | – | – | – | – | Not Active | COc1ccc(Nc2nc(Nc3ccc(OC)c(F)c3)cc(N3CCN(c4ncccn4)CC3)n2)cc1
3.9 | > 50 | > 50 | 2.08 | – | – | Cc1ccc(C)c(Nc2cc(N3CCCCC3)nc(N3CCCN(c4ncccc4C(F)(F)F)CC3)n2)c1
4.6 | > 50 | > 50 | 0.93 | – | – | COc1ccc(Nc2cc(Nc3cccc(OC)c3)nc(N3CCCC3)n2)cc1
6.32 | > 50 | > 50 | 2.03 | – | – | COc1ccc(Nc2cc(N3CCCCC3)nc(N3CCCN(c4ncccc4C(F)(F)F)CC3)n2)cc1F
34.9 | > 50 | > 50 | 6.62 | – | – | FC(F)(F)Oc1cccc(Nc2cc(Nc3ccccc3)nc(N3CCCCC3)n2)c1
– | > 50 | > 50 | 0.98 | Not Active | – | COc1ccc(Nc2nc(Nc3ccc(F)cc3C)cc(N3CCCCC3)n2)cc1
6.9 | > 50 | > 50 | 4.15 | – | – | FC(F)Oc1cccc(Nc2cc(Nc3ccccc3)nc(N3CCCCC3)n2)c1
– | – | – | – | Not Active | Not Active | COc1ccc(Nc2nc(Nc3ccc(OC)c(F)c3)cc(N3CCCC3)n2)cc1
– | – | – | – | Not Active | Not Active | COc1ccc(Nc2nc(Nc3ccc(OC)c(F)c3)cc(N3CCCCC3C)n2)cc1 (stereo not drawn)
– | – | – | – | Not Active | Not Active | FC(F)(F)Oc1ccc(Nc2cc(Nc3ccccc3)nc(N3CCCCC3)n2)cc1
– | > 50 | > 50 | 4.18 | Not Active | – | COc1ccc(Nc2nc(Nc3ccc(F)c(Cl)c3)cc(N3CCCCC3)n2)cc1
– | > 50 | > 50 | 1.93 | Not Active | – | COc1ccc(Nc2nc(NCc3cccc(C(F)(F)F)c3)cc(N3CCCCC3)n2)cc1
12.8 | > 50 | > 50 | 3.4 | – | – | COc1ccc(Nc2cc(N3CCN(c4ccccc4)CC3)nc(N3CCCC3)n2)cc1
6.82 | > 50 | > 50 | 24.9 | – | – | COc1ccc(Nc2nc(Nc3ccc(OC)c(F)c3)cc(N3CCN(c4ccccc4)CC3)n2)cc1
6.78 | > 50 | > 50 | 1.34 | – | – | COc1ccc(Nc2nc(Nc3ccc(OC)c(F)c3)cc(N3CCCC(C)C3)n2)cc1 (stereo not drawn)
16 | – | – | – | – | Not Active | COc1ccc(Nc2nc(Nc3ccc(OC)c(F)c3)cc(N3CCC(N4CCCCC4)CC3)n2)cc1
– | > 50 | > 50 | 0.44 | Not Active | – | COc1ccc(Nc2nc(Nc3cc(C)ccc3C)cc(N3CCCCC3)n2)cc1
6.77 | > 50 | > 50 | 8.65 | – | – | COc1ccc(Nc2cc(Nc3ccccc3)nc(N3CCCCC3)n2)cc1F
3.84 | > 50 | > 50 | – | – | Not Active | COc1ccc(Nc2nc(NCC3CCCCC3)cc(Nc3ccc(OC)c(F)c3)n2)cc1
– | > 50 | > 50 | 2.85 | Not Active | – | CCN(CC)c1cc(Nc2ccc(OC)c(F)c2)nc(Nc2ccc(OC)cc2)n1

IC50 (Galanin receptor type 1 [1]) [µM] | inhibition [2] [%] | inhibition [3] [%] | IC50 (Galanin receptor type 2 [4]) [µM] | IC50 (Galanin receptor type 1 [5]) | IC50 (Galanin receptor type 2 [6]) | SMILES
27.5 | > 50 | > 50 | 12.5 | – | – | COc1ccc(Nc2cc(Nc3ccc(OC(F)F)cc3)nc(NC3CCCCC3)n2)cc1
6.82 | > 50 | > 50 | 0.55 | – | – | COc1ccc(Nc2cc(Nc3cccc(OC(F)(F)F)c3)nc(NC3CCCCC3)n2)cc1
– | > 50 | > 50 | 1.18 | Not Active | – | COc1ccc(Nc2nc(Nc3ccc(C)cc3C)cc(N3CCCCC3)n2)cc1
– | > 50 | > 50 | 0.43 | Not Active | – | COc1ccc(Nc2nc(Nc3ccc(OC)c(F)c3)cc(N3CCCCC3)n2)cc1
5.62 | > 50 | > 50 | 1.75 | – | – | COc1ccc(Nc2cc(Nc3cccc(OC)c3)nc(NC3CCCCC3)n2)cc1
– | > 50 | > 50 | 3.38 | Not Active | – | FC(F)Oc1ccc(Nc2cc(Nc3ccccc3)nc(N3CCCCC3)n2)cc1
– | > 50 | > 50 | 0.38 | Not Active | – | COc1ccc(Nc2nc(Nc3cccc(F)c3C)cc(N3CCCCC3)n2)cc1
– | > 50 | > 50 | 4.57 | Not Active | – | Cc1ccc(C)c(Nc2cc(Nc3ccccc3)nc(N3CCCCC3)n2)c1
3.35 | > 50 | > 50 | 1.92 | – | – | COc1ccc(Nc2cc(N3CCCCC3)nc(N3CCCN(c4ncccc4C(F)(F)F)CC3)n2)cc1
2.82 | > 50 | > 50 | 9.07 | – | – | COc1ccc(Nc2nc(Nc3ccc(OC)c(F)c3)cc(N3CCCN(C(=O)OC(C)(C)C)CC3)n2)cc1
– | > 50 | > 50 | 0.38 | Not Active | – | COc1ccc(Nc2nc(Nc3cccc(OC(F)(F)F)c3)cc(N3CCCCC3)n2)cc1
– | > 50 | > 50 | 0.33 | Not Active | – | COc1ccc(Nc2nc(Nc3ccc(OC(F)(F)F)cc3)cc(N3CCCCC3)n2)cc1
8.59 | > 50 | > 50 | 1.09 | – | – | COc1ccc(Nc2cc(Nc3ccccc3)nc(N3CCCCC3)n2)cc1
5.03 | > 50 | > 50 | 0.77 | – | – | COc1ccc(Nc2cc(Nc3cccc(OC(F)F)c3)nc(NC3CCCCC3)n2)cc1
– | – | – | – | Not Active | Not Active | COc1ccc(Nc2nc(Nc3ccc(OC(F)F)cc3)cc(N3CCCCC3)n2)cc1
5.93 | > 50 | > 50 | 1.06 | – | – | COc1ccc(Nc2cc(Nc3ccc(OC(F)(F)F)cc3)nc(NC3CCCCC3)n2)cc1
– | > 50 | > 50 | 0.54 | Not Active | – | COc1ccc(Nc2nc(Nc3cccc(OC(F)F)c3)cc(N3CCCCC3)n2)cc1
– | > 50 | > 50 | 0.78 | Not Active | – | COc1ccc(Nc2nc(Nc3ccc(C(F)(F)F)cc3)cc(N3CCCCC3)n2)cc1
– | > 50 | > 50 | 3.69 | Not Active | – | c1ccc(Nc2cc(NCc3ccc4c(c3)OCO4)nc(N3CCCCC3)n2)cc1
1.3 | > 50 | > 50 | 0.56 | – | – | Cc1c(F)cccc1Nc1cc(N2CCCCC2)nc(N2CCCN(c3ncccc3C(F)(F)F)CC2)n1
– | – | – | – | Not Active | Not Active | COc1ccc(Nc2nc(Nc3ccc(OC)c(F)c3)cc(N3CCC(C)CC3)n2)cc1
